Paper PMC3210410 (Bioorganic & medicinal chemistry letters, 2011)
Like-named read-outs stand apart in the source and are kept apart here. Blank lines part the entries; values can stand above or below the compound they belong to.

Columns and labels:
Assay type in all cases: biochemical
MMP-13 [1] = target: T1, MMP-13 (Homo sapiens, UniProt P45452); assay: FRET triple-helical peptide; settings: for MMP-13 % Inhibition: 40 μM compound, fTHP-15 substrate, triplicate
In short: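 Triple-helical fTHP-15 FRET substrate, whose conformation engages protease secondary binding sites (exosites), cleaved by MMP-13 with each test compound at 40 μM. Activity is reported as percent inhibition from triplicate assays.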

ADAM17/TACE = ADAM17/TACE (Homo sapiens, UniProt P78536); assay: TACE inhibition; settings: data not shown
MMP-13 [2] = target: T1, MMP-13; assay: Dual inhibition kinetic assays; settings: compound 4 with either compound 1 or 3
MMP-13 [3] = target: T1, MMP-13; assay: RP-HPLC-based secondary screen for artifactual inhibition; settings: data not shown
In short: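 Checks for fluorescence artifacts in the FRET assay. […] fTHP-15 substrate is analysed by RP-HPLC before and after adding test compound, so fluorescence interference can be separated from true inhibition of MMP-13.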

MMP-13 [4] = target: T1, MMP-13; assay: Single inhibitor kinetic assays with MMP-13 and fTHP-15; settings: for mode of inhibition of MMP-13-mediated hydrolysis of the fTHP: Lineweaver-Burk plot, lines crossing on X axis

ADAM17/TACE, sequence (P78536 215-824): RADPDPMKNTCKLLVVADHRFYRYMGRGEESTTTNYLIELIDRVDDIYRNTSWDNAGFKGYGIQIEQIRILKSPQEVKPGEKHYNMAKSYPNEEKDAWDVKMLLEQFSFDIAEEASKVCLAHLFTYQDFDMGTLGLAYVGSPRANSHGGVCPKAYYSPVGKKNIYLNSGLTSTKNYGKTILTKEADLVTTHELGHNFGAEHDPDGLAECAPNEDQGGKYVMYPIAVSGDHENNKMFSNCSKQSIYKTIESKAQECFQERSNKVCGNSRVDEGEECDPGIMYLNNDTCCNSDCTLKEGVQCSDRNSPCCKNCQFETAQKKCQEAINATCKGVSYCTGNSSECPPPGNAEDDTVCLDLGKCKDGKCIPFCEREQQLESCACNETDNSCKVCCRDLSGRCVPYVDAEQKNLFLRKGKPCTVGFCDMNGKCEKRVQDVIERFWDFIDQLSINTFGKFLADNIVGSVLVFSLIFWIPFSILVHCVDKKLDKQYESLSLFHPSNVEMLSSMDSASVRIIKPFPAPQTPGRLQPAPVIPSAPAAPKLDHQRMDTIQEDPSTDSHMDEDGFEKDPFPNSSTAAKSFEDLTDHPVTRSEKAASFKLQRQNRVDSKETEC

inhibition at 40 µM (MMP-13 [1]; read-out: Inhibition (%) at [inhibitor] = 40 μM, MMP-13): 51% | inhibition of TACE (ADAM17/TACE): do not inhibit | binding relation in dual inhibition kinetics (MMP-13 [2]): non-mutually exclusive binding
SMILES: Oc1nc(SCc2ccc(Cl)cc2)nc2c1CCC2 [Compound 4]

MMP-13 % Inhibition (MMP-13 [1]; SD <10% (Table 1)): inactive
SMILES: CCCc1cc(O)nc(SCc2ccc(Cl)cc2)n1 [Compound 9]

MMP-13 % Inhibition (MMP-13 [1]; SD <10% (Table 1)): inactive
SMILES: Oc1nc(SCc2ccc(Cl)cc2)nc2ccccc12 [Compound 16]

MMP-13 % Inhibition (MMP-13 [1]; SD <10% (Table 1)): inactive
SMILES: Oc1[nH]c(SCc2ccc(Cl)cc2)nc2nncc1-2 [Compound 17]

MMP-13 % Inhibition (MMP-13 [1]; SD <10% (Table 1)): inactive
SMILES: O=c1[nH]c(SCc2ccc(Cl)cc2)nc(O)c1Cc1ccccc1 [Compound 18]

MMP-13 % Inhibition (MMP-13 [1]; SD <10% (Table 1)): inactive
SMILES: CC(=O)Nc1c(O)nc(SCc2ccc(Cl)cc2)nc1O [Compound 19]

inhibition at 40 µM (MMP-13 [1]; read-out: MMP-13 % Inhibition): 68.7% | inhibition of TACE (ADAM17/TACE): do not inhibit | inhibition in RP-HPLC secondary screen (MMP-13 [3]): inhibitors | mode of inhibition of MMP-13-mediated hydrolysis of the fTHP (MMP-13 [4]): non-competitive | fold more potent as MMP-13 inhibitor than lead compound 4 (MMP-13 [4]; relative to compound 4): approximately 5 fold
SMILES: Cc1ccc(CSc2nc(O)c3c(n2)CCC3)cc1 [Compound 20, 2-[(4-methylphenyl)methylsulfanyl]-1,5,6,7-tetrahydrocyclopenta[d]pyrimidin-4-one]

inhibition at 40 µM (MMP-13 [1]; read-out: MMP-13 % Inhibition): 62.5% | inhibition of TACE (ADAM17/TACE): do not inhibit | inhibition in RP-HPLC secondary screen (MMP-13 [3]): inhibitors | mode of inhibition of MMP-13-mediated hydrolysis of the fTHP (MMP-13 [4]): non-competitive
SMILES: COC(=O)c1ccc(CSc2nc3c(c(=O)[nH]2)CCC3)cc1 [Compound 24, methyl 4-[(4-oxo-1,5,6,7-tetrahydrocyclopenta[d]pyrimidin-2-yl)sulfanylmethyl] benzoate]

MMP-13 % Inhibition (MMP-13 [1]; SD <10% (Table 2)): inactive
SMILES: O=C(CSc1nc2c(c(=O)[nH]1)CCC2)c1ccccc1 [Compound 30]

MMP-13 % Inhibition (MMP-13 [1]; SD <10% (Table 2)): inactive
SMILES: O=c1[nH]c(SCc2coc(-c3cccc(Cl)c3)n2)nc2c1CCC2 [Compound 31]

MMP-13 % Inhibition (MMP-13 [1]; SD <10% (Table 2)): Inactive
SMILES: Cc1oc(-c2cccc(Cl)c2)cc1CSc1nc2c(c(=O)[nH]1)CCC2 [Compound 32]

MMP-13 % Inhibition (MMP-13 [1]; SD <10% (Table 2)): inactive
SMILES: Cc1cccc(CSc2nc(O)c3c(n2)CCCC3)c1 [Compound 34]
